Results published in publication PMC13435124 (The FASEB Journal, 2026).
Like-named read-outs stand apart in the source and are kept apart here. Marks after values point to notes of the source that are not given here.

Tests used:
Nrf2 in N2a-APPswe cells [1] = assay: Nrf2 cytoplasmatic and nuclear protein levels, western blot; assay type: cell-based, mouse; conditions: 250 μM, 6 h, vs untreated cells
Summary of the method: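 N2a-APPswe cells exposed to test compound at 250 μM for 2, 4 and 6 h. Cytoplasmic and nuclear Nrf2 assessed by western blot.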

Nrf2 in N2a-APPswe cells [2] = assay: Nrf2 activation, Nrf2 Transcription Factor Assay Kit; assay type: cell-based, mouse; conditions: 250 μM
Summary of the method: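 N2a-APPswe cells exposed to test compound at 250 μM for 2, 4 and 6 h. Nrf2 activation determined with a commercial kit.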

N2a-APPswe cells = assay: Nrf2-dependent gene expression; assay type: cell-based, mouse
[3] = tested on: HMOX1 in N2a-APPswe cells; assay: HMOX1 protein levels, western blot; assay type: cell-based, mouse; conditions: 250 μM, 24 h, vs control
Summary of the method: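 N2a-APPswe cells treated 24 h with test compound at 250 μM. HMOX1 detected by western blot after milk blocking 1 h RT; anti-HMOX1 1:1000 in 5% BSA/TBS-T overnight at 4°C, then HRP secondary 1 h RT.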

[4] = tested on: BV-2 cells exposed to LPS; assay: Nos2 and Il-1β mRNA in LPS-stimulated microglia, real-time RT-PCR; assay type: cell-based, mouse; conditions: BV-2, 250 μM, LPS 50 ng/mL, 18 h
Summary of the method: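 BV-2 cells given test compound at 250 μM, LPS 50 ng/mL added 30 min later, incubated 18 h. Nos2 and Il-1β mRNA measured by real-time RT-PCR. Mean ± SEM of four independent experiments, relative to untreated control.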

[5] = tested on: BV-2 cells exposed to LPS; assay: Nitric oxide production; assay type: cell-based, mouse; conditions: BV-2, 250 μM, LPS 50 ng/mL, 24 h
Summary of the method: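 BV-2 microglia given test compound at 250 μM, then LPS 50 ng/mL 30 min later, for 24 h. Nitrite measured in supernatants by Griess assay at 550 nm against a sodium nitrite standard curve. Mean ± SEM of four independent experiments, relative to untreated control.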

N2a-wt cells = assay: Cell metabolism, Alamar Blue; assay type: cell-based, mouse; conditions: 24 h, Alamar Blue (Figure S1A)
Summary of the method: (§1)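 Cells exposed 24 h to test compound at 500, 250, 100, 50 or 5 μM, DMSO final up to 0.1% v/v. Resazurin 50 μM in PBS added 3 h before the end. Absorbance read at 570 nm with 620 nm reference. Highest nontoxic concentration chosen from metabolic capacity.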

BV-2 cells = assay: Cell metabolism, Alamar Blue; assay type: cell-based, mouse; conditions: 24 h, Alamar Blue (Figure S1B)
Summary of the method: as §1

[6] = Blood-brain barrier permeability, PAMPA with 2% porcine polar brain lipid; assay type: in vitro ADME; conditions: 150 μg/mL, 16 h, cut-off 2.0 × 10^−6 cm s^−1 (Figure S4)
Summary of the method: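 PAMPA blood–brain barrier model using membranes with 2% (w/v) porcine polar brain lipid. Permeability given as experimental Papp in cm/s. Mean of three independent experiments, each run in duplicate.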

BACE1 = BACE1 (Homo sapiens, UniProt P56817); assay: BACE1 activity assay; assay type: biochemical; conditions: cell-free, tested at 50, 100 and 250 μM (Table S1)
[7] = Pharmacokinetics after intranasal administration; assay type: in vivo, mouse; conditions: for Kp: B6C3F1, mouse, inhaled or intranasal, 100 mg/kg; for AUC t / AUCinf: WT mice
Summary of the method: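 WT B6C3F1 mice (25–30 g), acclimatised ≥7 days with food and water ad libitum, given test compound intranasally at 100 mg/kg. Plasma, brain and lung sampled at 5, 15, 30, 60, 120 and 180 min; n = 4. AUCt and AUCinf derived from concentration–time profiles.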

APP/PS1 female mice [8] = assay: Behavioral tests in 6-month-old females; assay type: in vivo, mouse; conditions: intranasal 50 mg/kg, 1 month
APP/PS1 female mice [9] = assay: Aβ40 and Aβ42 levels in brain and plasma of 6-month-old females; assay type: in vivo, mouse; conditions: 1 month
Summary of the method: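 WT and APP/PS1 females given PBS vehicle or test compound at 50 mg/kg (APP/PS1 only) intranasally, without anaesthesia, by micropipette for 1 month; groups of 5 per arm. Brain Aβ40 and Aβ42 quantified. Mean ± SEM of five to six animals.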

APP/PS1 female mice [10] = assay: Brain protein levels of 6-month-old females, western blot; assay type: in vivo, mouse; conditions: 50 mg/kg, 1 month
Summary of the method: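 Females received PBS or test compound at 50 mg/kg (APP/PS1 only) intranasally for 1 month. Brain hAPP, BACE1, iNOS, pro-IL-1β, HMOX1 and p44/42 MAPK assessed by western blot, with milk or BSA (phospho) blocking 1 h RT. Mean ± SEM of five animals; one-way ANOVA with Dunnett's or Tukey's test, p < 0.05.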

APP/PS1 male mice = assay: Fear conditioning test; assay type: in vivo, mouse; conditions: 100 mg/kg, 1 month
Summary of the method: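 10-month-old males, n = 5 per group, given intranasal PBS or test compound at 100 mg/kg for 1 month. Day 1: paired auditory–shock stimuli, return to cage 1 min after last pair. Day 2: freezing scored 5 min in context A. Day 3: altered context B, freezing scored 3 min, then 3 min with auditory cue.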

[11] = cited from earlier work; for dose-normalized AUC t in plasma: oral
[12] = source not given; cited from earlier work
[13] = N2a-APPswe, 1, 3 and 6 h (Figure S2)
[14] = 6-month-old APP/PS1 females + Iso 50 mg/kg
[15] = 6-month-old APP/PS1 females, 50 mg/kg, vs untreated

Chain of BACE1 (P56817 46-457 limits assumed): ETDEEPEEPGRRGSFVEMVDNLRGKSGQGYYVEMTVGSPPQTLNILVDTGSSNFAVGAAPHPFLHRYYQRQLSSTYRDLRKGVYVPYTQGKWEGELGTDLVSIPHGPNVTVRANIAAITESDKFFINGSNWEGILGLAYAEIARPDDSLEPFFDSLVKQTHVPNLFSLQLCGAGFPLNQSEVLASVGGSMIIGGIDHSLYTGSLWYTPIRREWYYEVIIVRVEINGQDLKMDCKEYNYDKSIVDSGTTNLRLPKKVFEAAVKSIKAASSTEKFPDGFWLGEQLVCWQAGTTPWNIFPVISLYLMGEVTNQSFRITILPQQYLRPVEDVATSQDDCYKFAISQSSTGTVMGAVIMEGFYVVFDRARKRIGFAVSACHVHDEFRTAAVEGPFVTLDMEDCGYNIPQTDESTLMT

CC=Cc1ccc(O)c(OC)c1 [Iso, 2‐methoxy‐4‐(prop‐1‐en‐1‐yl) phenol]
Nrf2 nuclear levels (Nrf2 in N2a-APPswe cells [1]): significantly increased | Nrf2 activation (ELISA kit) (Nrf2 in N2a-APPswe cells [2]): increased Nrf2 activation | Hmox1 gene expression (reduced in N2a-APPswe) (N2a-APPswe cells; N2a-APPswe, 250 μM, 3 h and 6 h): significantly reverted | Nqo1 gene expression (N2a-APPswe cells; [13]): induced | Sod1 gene expression (N2a-APPswe cells; [13]): induced | HMOX1 protein levels [3]: significant increase | LPS-induced Il-1β gene expression [4]: reduced | LPS-induced Nos2 gene expression [4]: reduced | LPS-triggered nitrite production [5]: significantly decreased | highest nontoxic concentration tested (N2a-wt cells): 250 µM | highest nontoxic concentration tested (BV-2 cells): 250 µM | BBB permeability (PAMPA Papp) [6]: could cross the BBB | BACE1 activity (BACE1): inhibited | Kp ([7]; brain and plasma): 0.23 | Kp ([7]; lung and plasma): 6.73 | AUC t ([7]; brain, intranasal 100 mg/kg): 140.87 ^c μg.min/g | AUCinf ([7]; brain, intranasal 100 mg/kg): 142.15 ^c μg.min/g | dose-normalized AUC t in plasma ([7]; intranasal 100 mg/kg, mice): 5.99 µg·min/mL/kg | dose-normalized AUCinf in plasma ([7]; intranasal 100 mg/kg, mice): 6.04 µg·min/mL/kg | AUC t ([7]; lung, intranasal 100 mg/kg): 4030.85 ^c μg.min/g | AUCinf ([7]; lung, intranasal 100 mg/kg): 4091.75 ^c μg.min/g | behavior (hot plate, open field, fear conditioning) (APP/PS1 female mice [8]): no relevant behavioral alterations were observed | plasma Aβ40 levels (APP/PS1 female mice [9]; [14]): 72.29 ± 7.271 picograms per milliliter | plasma Aβ42 levels (APP/PS1 female mice [9]; [14]): 83.88 ± 9.498 picograms per milliliter | brain Aβ40 levels (APP/PS1 female mice [9]; [15]): decreased | brain Aβ42 levels (APP/PS1 female mice [9]; [15]): decreased | decrease in brain p44/42 MAPK phosphorylated levels (APP/PS1 female mice [10]; 6-month-old APP/PS1 females): reverted | increase in brain HMOX1 protein levels (APP/PS1 female mice [10]; 6-month-old APP/PS1 mice, p = 0.068): 1.5 fold | brain APP protein levels (APP/PS1 female mice [10]; 6-month-old mice): not altered | % of freezing, contextual memory (day 2) (APP/PS1 male mice; APP/PS1 males): clear but not significant increase | associative memory (day 3) (APP/PS1 male mice; males): no differences were detected | alpha half-life distribution time ([11]; after intravenous dosing): 7 to 10 min | steady-state apparent volume of distribution ([11]; after intravenous dosing): 11 to 25.2 L/kg | dose-normalized AUCinf in plasma ([11]; intravenous 35 mg/kg, mice): 6.76 µg·min/mL/kg | dose-normalized AUC t in plasma ([11]; first listed of doses 35, 70 and 140 mg/kg, mice): 1.91 µg·min/mL/kg | dose-normalized AUC t in plasma ([11]; second listed of doses 35, 70 and 140 mg/kg, mice): 1.68 µg·min/mL/kg | dose-normalized AUC t in plasma ([11]; third listed of doses 35, 70 and 140 mg/kg, mice): 1.45 µg·min/mL/kg | octanol-water partition coefficient (logP) [12]: 3.04
